Paper PMC7485388 (ACS chemical biology, 2017)
Entries after “also recorded” stand apart in the source; their conditions may differ.

Columns and labels:
EphB3 WT = assay: EphB3 autophosphorylation in HEK293 cells co-expressing EphB3 WT; assay type: cell-based, human; details: 100 nM; HEK293 co-expressing EphB3 WT and EphB1 T697G; ephrin-B2 stimulation
In short: (§1)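 HEK293 cells transfected with Eph kinase variants were exposed to a range of test compound concentrations. Lysate protein was quantified by BCA and normalized before Western blotting. Blots were probed for phospho-EphB, total EphB1 or EphB3, and β-actin, giving autophosphorylation relative to total receptor.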

EphB1 T697G = molecular target: T1, EphB1 T697G (Homo sapiens, UniProt P54762, T697G); assay: EphB1 autophosphorylation in transfected HEK293 cells; assay type: cell-based
T1 sequence (P54762 18-984 T697G): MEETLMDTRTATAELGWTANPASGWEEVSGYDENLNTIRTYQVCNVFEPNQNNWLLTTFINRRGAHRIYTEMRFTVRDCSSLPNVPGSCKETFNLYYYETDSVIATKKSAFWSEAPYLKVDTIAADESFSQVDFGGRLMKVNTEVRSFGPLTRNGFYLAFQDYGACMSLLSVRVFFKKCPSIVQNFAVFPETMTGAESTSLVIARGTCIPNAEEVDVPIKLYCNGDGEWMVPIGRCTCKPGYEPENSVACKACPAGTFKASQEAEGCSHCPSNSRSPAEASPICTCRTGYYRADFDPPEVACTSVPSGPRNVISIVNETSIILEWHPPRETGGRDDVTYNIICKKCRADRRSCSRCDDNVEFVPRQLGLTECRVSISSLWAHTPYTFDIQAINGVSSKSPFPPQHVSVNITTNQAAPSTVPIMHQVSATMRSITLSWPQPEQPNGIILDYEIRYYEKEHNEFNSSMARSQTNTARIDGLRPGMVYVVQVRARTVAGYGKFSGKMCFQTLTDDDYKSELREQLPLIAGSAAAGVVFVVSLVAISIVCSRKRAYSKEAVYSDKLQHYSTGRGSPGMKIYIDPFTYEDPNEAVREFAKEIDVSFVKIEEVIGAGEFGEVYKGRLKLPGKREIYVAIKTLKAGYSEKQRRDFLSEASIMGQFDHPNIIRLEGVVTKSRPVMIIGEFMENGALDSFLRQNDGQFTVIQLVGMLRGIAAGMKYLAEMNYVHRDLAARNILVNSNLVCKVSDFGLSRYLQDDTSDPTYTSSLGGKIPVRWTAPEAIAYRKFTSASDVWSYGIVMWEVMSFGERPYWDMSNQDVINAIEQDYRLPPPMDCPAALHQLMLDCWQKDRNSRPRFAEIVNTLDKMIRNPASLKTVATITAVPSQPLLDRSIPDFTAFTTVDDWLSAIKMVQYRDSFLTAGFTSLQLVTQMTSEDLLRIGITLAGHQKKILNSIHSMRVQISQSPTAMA
In short: as §1

- autophosphorylation of EphB1 T697G (EphB1 T697G; 100 nM, HEK293 co-expressing EphB3 WT and EphB1 T697G, ephrin-B2 stimulation): abolished
- selectivity factor between the two EphB1 mutants (T697G over G703C) (EphB1 T697G; in cells): ~ 500
SMILES: Cc1cccc(Cc2nn(C(C)(C)C)c3ncnc(N)c23)c1 [3MB-PP1]
- autophosphorylation of EphB3 WT (EphB3 WT): little effect
- inhibition of the three EphB1 alleles in cells (EphB1 T697G; 100 nM, HEK293, tested on WT, G703C, T697G): only inhibited the analog-sensitive allele; also recorded: only inhibited EphB1^T697G
